Reference: ChEMBL document CHEMBL4334471, “Discovery of 1,8-disubstituted-[1,2,3]triazolo[4,5-c]quinoline derivatives as a new class of Hippo signaling pathway inhibitors” (Bioorg Med Chem Lett, 2019)
Calls of active or inactive are those of the source. The calls are words filed in the database; no cut-off is given here.

Tests used:
[1] = tested on: A549; assay: Inhibition of hippo signalling protein in human A549 cells cotransfected with CTGF promoter-driven firefly luciferase and CMV promoter-driven renilla luciferase gene assessed as increase in CTGF expression at 10 uM incubated for 24 hrs by dual-luciferase gene assay relative to control
[2] = tested on: A549; assay: Inhibition of hippo signalling protein in human A549 cells assessed as increase in CTGF mRNA expression level at 10 uM incubated for 24 hrs by qRT-PCR analysis; type: cell-based
Summary of the method: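 A549-CTGF cells were exposed to compound or 0.1% DMSO for 24 h before total RNA extraction. Endogenous CTGF mRNA was quantified by real-time PCR. Data were mean ± SEM (n=4) and compared by Student's t-test.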

[3] = target: Transcriptional coactivator YAP1 (Homo sapiens) (UniProt P46937); assay: Induction of YAP nuclear translocation in human A549 cells at 10 uM incubated for 8 hrs by immunofluorescence based confocal microscopy; type: cell-based
Sequence of Transcriptional coactivator YAP1 (Homo sapiens) (P46937 whole entry): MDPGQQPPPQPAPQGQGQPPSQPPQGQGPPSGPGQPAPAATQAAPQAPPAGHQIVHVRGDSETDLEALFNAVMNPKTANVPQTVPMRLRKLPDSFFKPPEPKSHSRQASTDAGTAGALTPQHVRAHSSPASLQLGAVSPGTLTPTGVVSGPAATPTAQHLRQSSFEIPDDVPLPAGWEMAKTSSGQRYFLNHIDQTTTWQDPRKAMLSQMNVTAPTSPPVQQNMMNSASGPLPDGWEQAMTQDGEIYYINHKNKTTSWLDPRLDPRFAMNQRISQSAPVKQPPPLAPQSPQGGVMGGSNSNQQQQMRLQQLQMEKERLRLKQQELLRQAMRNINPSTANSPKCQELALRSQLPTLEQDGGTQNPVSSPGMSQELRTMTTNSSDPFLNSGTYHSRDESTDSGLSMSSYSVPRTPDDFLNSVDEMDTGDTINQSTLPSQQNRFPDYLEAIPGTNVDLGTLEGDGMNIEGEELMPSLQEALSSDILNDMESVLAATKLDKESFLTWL
Summary of the method: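 A549-CTGF reporter cells were treated for 8 h at 10 µM, with 0.1% DMSO as vehicle control. Cells were then fixed, permeabilized and probed with anti-YAP antibody. DAPI stained the nuclei, and YAP localization was imaged by immunofluorescence.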

[4] = tested on: A549; assay: Inhibition of hippo signalling protein in human A549 cells cotransfected with CTGF promoter-driven firefly luciferase and CMV promoter-driven renilla luciferase gene incubated for 24 hrs by dual-luciferase gene assay; type: cell-based
Summary of the method: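 Dual-luciferase reporter read-out in A549-CTGF cells after 24 h culture with compound. Firefly luciferase is expressed relative to DMSO-treated cells, set as 1. Screening used 10 µM. Values are mean ± SEM of three independent experiments.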

For Cn1nnc2cnc3ccc(-c4cnc5[nH]ccc5c4)cc3c21, the fold change (FC) [1] was 0.55.
CC(C)n1nnc2cnc3ccc(-c4cnc5[nH]ccc5c4)cc3c21 showed a fold change (FC) [1] of 3.38.
CC[C@H](c1ccccc1)n1nnc2cnc3ccc(-c4cnc5[nH]ccc5c4)cc3c21 showed a fold change (FC) [1] of 3.72.
In the case of COc1ccc(-c2ccc3ncc4nnn([C@@H](C)c5ccccc5)c4c3c2)cn1, the fold change (FC) [1] is reported as 0.996.
C[C@@H](c1ccccc1)n1nnc2cnc3ccc(-c4ccc(N5CCOCC5)nc4)cc3c21 showed a fold change (FC) [1] of 1.06.
C[C@@H](c1ccccc1)n1nnc2cnc3ccc(-c4cnc(N)nc4)cc3c21 showed a fold change (FC) [1] of 3.49.
In the case of C[C@@H](c1cccc(F)c1)n1nnc2cnc3ccc(-c4cnc5[nH]ccc5c4)cc3c21, the fold change (FC) [1] is reported as 4.91.
C[C@@H](c1ccccc1)n1nnc2cnc3ccc(-c4ccnc5[nH]ccc45)cc3c21 was tested, and the fold change (FC) [1] was 0.549.
C[C@@H](c1ccccc1)n1nnc2cnc3ccc(-c4ccnc(N)c4)cc3c21 was tested, and the fold change (FC) [1] was 2.01.
For C[C@@H](c1ccccc1)n1nnc2cnc3ccc(-c4ccc(N)cc4)cc3c21, the fold change (FC) [1] was 2.24.
In the case of C[C@@H](c1ccccc1)n1nnc2cnc3ccc(-c4ccc(N)nc4)cc3c21, the fold change (FC) [1] is reported as 9.09.
CN1C(=O)c2sccc2N(C)c2nc(Nc3ccc(S(N)(=O)=O)cc3)ncc21 was tested, and the inhibition [2] was “Active”, the Activity [3] was “Active” and the inhibition [4] was “Dose-dependent effect”. It also gave a fold change (FC) [1] of 4.92.
C[C@@H](c1ccccc1)n1nnc2cnc3ccc(-c4ccc(N)c(Cl)c4)cc3c21 showed a fold change (FC) [1] of 1.73.
Work on C[C@H](c1ccccc1)n1nnc2cnc3ccc(-c4cnc5[nH]ccc5c4)cc3c21 yielded a fold change (FC) [1] of 8.1.
Compound COc1cccc([C@H](C)n2nnc3cnc4ccc(-c5cnc6[nH]ccc6c5)cc4c32)c1 has a fold change (FC) [1] of 3.13.
Work on C[C@@H](c1ccc(F)cc1)n1nnc2cnc3ccc(-c4cnc5[nH]ccc5c4)cc3c21 yielded a fold change (FC) [1] of 6.51.
Fc1ccc(Cn2nnc3cnc4ccc(-c5cnc6[nH]ccc6c5)cc4c32)cc1 gave a fold change (FC) [1] of 3.87.
For C[C@@H](c1ccccc1)n1nnc2cnc3ccc(-c4ccc(N(C)C)nc4)cc3c21, the fold change (FC) [1] was 1.19.
C[C@@H](c1ccccc1)n1nnc2cnc3ccc(-c4c[nH]c5ncccc45)cc3c21 was tested, and the fold change (FC) [1] was 1.11.
Compound C[C@@H](c1ccccc1)n1nnc2cnc3ccc(-c4ccccc4)cc3c21 has a fold change (FC) [1] of 1.43.
Compound C[C@@H](c1ccccc1)n1nnc2cnc3ccc(-c4ccc5[nH]ccc5c4)cc3c21 has a fold change (FC) [1] of 4.6.
C[C@@H](c1ccccc1)n1nnc2cnc3ccc(-c4ccc(Cl)nc4)cc3c21 showed a fold change (FC) [1] of 1.24.
C[C@H](c1cccc(F)c1)n1nnc2cnc3ccc(-c4cnc5[nH]ccc5c4)cc3c21 was tested, and the fold change (FC) [1] was 2.1.
C[C@H](c1ccc(F)cc1)n1nnc2cnc3ccc(-c4cnc5[nH]ccc5c4)cc3c21 gave a fold change (FC) [1] of 4.92.
For C[C@@H](c1ccccc1)n1nnc2cnc3ccc(-c4ccc(C#N)nc4)cc3c21, the fold change (FC) [1] was 1.94.
Fc1ccc(-n2nnc3cnc4ccc(-c5cnc6[nH]ccc6c5)cc4c32)cc1 was tested, and the fold change (FC) [1] was 3.44.
CC[C@@H](c1ccccc1)n1nnc2cnc3ccc(-c4cnc5[nH]ccc5c4)cc3c21 showed a fold change (FC) [1] of 8.06.
For COc1cccc([C@@H](C)n2nnc3cnc4ccc(-c5cnc6[nH]ccc6c5)cc4c32)c1, the fold change (FC) [1] was 2.22.
